Published values gathered from unrelated publications.
Protocols differ between the studies behind these lines.
Target: Macrophage-stimulating protein receptor (MST1R, Homo sapiens, UniProt Q04912)

| Compound | test | setting | quantity | value |
| --- | --- | --- | --- | --- |
| CCN(CC)CCNC(=O)c1c(C)[nH]c(/C=C2\C(=O)Nc3ccc(F)cc32)c1C | enzyme activity, inhibitor | 0.1 µM | remaining activity | 97% |
| Cc1cc(NC(=O)c2cccc3cc(-c4cccc5[nH]nc(N)c45)ccc23)ccc1F | enzyme activity, inhibitor | 0.1 µM | activity vs control | 110% |
| Clc1ccc(Nc2nnc(Cc3ccncc3)c3ccccc23)cc1 | cell-free assay | 0.5 µM | remaining signal | 91.6% |
| COc1cc(-c2cn(C3CCc4ccccc4N(CC(F)(F)F)C3=O)nn2)ccc1-n1ccc(C)n1 (stereo not shown) | cell-free assay, competition with immobilised ligand | 1 µM | remaining binding | 96% |
| Cc1[nH]c(/C=C2\C(=O)Nc3ccc(F)cc32)c(C)c1C(=O)N[C@H]1CCN(C(=O)N(C)C)C1 | enzyme activity, inhibitor | 0.1 µM | remaining activity | 93% |
| O=C1Nc2ccc(Cl)cc2C1=Cc1cc(Cl)c(O)c(Cl)c1 | cell-free assay | 0.5 µM | remaining signal | 94.8% |
| CCCCN(CCCC)C(=O)CN1C[C@@H](c2cc(OC)c3c(c2)OCO3)[C@H](C(=O)O)[C@H]1CC(C)(C)CCC | cell-free assay, competition with immobilised ligand | 1 µM | remaining binding | 100% |
| c1ccc(CNc2nc(N3CCOc4ccccc43)nc3c2CCCC3)cc1 | target engagement in cells, inhibitor, chemoproteomics | 20 mM | inhibition | -10.5% |
| O=C(Nc1cnn(-c2csc(C(=O)NC3COC3)c2)c1)Nc1c(F)cccc1Cl | enzyme activity, inhibitor | 5 µM | remaining activity | 100% |
| CC(C)(C)c1nc2c(s1)c1nc(N)ncc1c1ccc(NS(=O)(=O)c3c(F)cccc3F)c(F)c12 | enzyme activity, inhibitor, radiometric | 1 µM | remaining activity | 116% |
| CN1CC(Oc2cnc(C#N)cc2-c2ccn3nc(NC(=O)C4CC4)cc3c2)C1 | enzyme activity, inhibitor | 1 µM | inhibition | 5% |
| O=C1CCc2cc(Nc3cc(OC4CCOCC4)c([N+](=O)[O-])cc3Cl)ccc2N1 | cell-free assay, competition with immobilised ligand | 1 µM | remaining binding | 100% |
| COc1cc2ncnc(Nc3ccc(Oc4ccccc4)cc3C)c2cc1OC | enzyme activity, inhibitor | 1 µM | inhibition | -3% |
| CNC(=O)c1cc(Oc2ccc(NC(=O)Nc3ccc(Cl)c(C(F)(F)F)c3)cc2)ccn1 | cell-free assay | 0.3 µM | inhibition | -10% |
| Nc1ncnc2occ(-c3ccc(NC(=O)Nc4cc(C(F)(F)F)ccc4F)cc3)c12 | cell-free assay | 20 µM | remaining signal | 7.4% |
| Cc1cc(-n2nc(Cc3cc(F)cc(C(F)(F)F)c3)nc2C)ccc1C(N)=O | cell-free assay, competition with immobilised ligand | 1 µM | remaining binding | 100% |
| C=CC(=O)Nc1cc(Nc2nccc(Nc3cc(Cl)c(F)cc3C(C)(C)O)n2)c(OC)cc1N1CC[C@@H](N(C)C)C1 | enzyme activity, inhibitor | 1 µM | inhibition | 8% |
| O=C(NCc1ncc(C(F)(F)F)cc1Cl)c1ccc2c(c1)C1(CCS(=O)(=O)CC1)[C@H](C1CC1)N2S(=O)(=O)c1ccc(F)cc1 | cell-free assay, competition with immobilised ligand | 1 µM | remaining binding | 99% |
| Cc1ccc(Nc2nccc(N(C)c3ccc4c(C)n(C)nc4c3)n2)cc1S(N)(=O)=O | cell-free assay | 0.3 µM | inhibition | -3% |
